Test results reported in ChEMBL document CHEMBL2157903, “2-Arylbenzofuran-based molecules as multipotent Alzheimer's disease modifying agents” (Eur J Med Chem, 2012).

How the values were obtained:
Acetylcholinesterase = Acetylcholinesterase (Homo sapiens, UniProt P22303); assay: Inhibition of human recombinant AChE using acetylthiocholine iodide as substrate preincubated for 20 mins prior to substrate addition by Ellman's method; conditions: read-out: IC50
How it was run: (§1)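 Ellman method with acetylthiocholine iodide (AChE) or butyrylthiocholine iodide (BuChE) as substrate. Enzyme and inhibitor preincubated 20 min at 37 °C before substrate addition. Blanks without enzyme corrected for non-enzymatic hydrolysis. Five inhibitor concentrations giving 20-80% inhibition. IC50 from linear regression of % inhibition vs log final concentration. Mean of two or three independent measurements, each in triplicate.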

Cholinesterase = Cholinesterase (Homo sapiens, UniProt P06276); assay: Inhibition of human serum BuChE using butyrylthiocholine iodide as substrate preincubated for 20 mins prior to substrate addition by Ellman's method; how it was run: as §1
Cholinesterase, sequence (P06276 whole entry): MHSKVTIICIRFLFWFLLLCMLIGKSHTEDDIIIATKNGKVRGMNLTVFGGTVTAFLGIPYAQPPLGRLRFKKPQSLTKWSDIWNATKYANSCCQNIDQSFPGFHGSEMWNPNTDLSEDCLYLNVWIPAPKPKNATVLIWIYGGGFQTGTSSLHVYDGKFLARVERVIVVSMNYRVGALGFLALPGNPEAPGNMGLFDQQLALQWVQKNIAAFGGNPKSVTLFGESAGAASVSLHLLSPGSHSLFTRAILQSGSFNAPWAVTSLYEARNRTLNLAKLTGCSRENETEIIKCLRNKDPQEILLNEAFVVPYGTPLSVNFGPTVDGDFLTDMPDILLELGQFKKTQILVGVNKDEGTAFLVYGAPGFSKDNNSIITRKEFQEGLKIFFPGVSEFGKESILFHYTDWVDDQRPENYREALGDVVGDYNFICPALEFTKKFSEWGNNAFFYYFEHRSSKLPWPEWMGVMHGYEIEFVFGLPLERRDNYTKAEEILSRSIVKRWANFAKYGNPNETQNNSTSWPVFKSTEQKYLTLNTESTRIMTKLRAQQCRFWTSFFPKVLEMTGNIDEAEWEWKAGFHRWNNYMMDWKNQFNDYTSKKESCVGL

[1] = Induction of amyloid beta (25 to 35) fibril formation at 10 uM incubated up to 6 hrs by UV-Vis spectrophotometry
How it was run: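 Aβ25-35, sonicated 1 min, was mixed in 10 mM phosphate buffer (pH 7.2) with compound added in MeOH, on ice. Polymerization was followed by UV-visible spectroscopy at 190–380 nm over 0–6 h. Compound-alone spectra were subtracted, and peptide-alone and curcumin controls were run in parallel. IC50 (0.1–50 range) came from a sigmoidal least-squares fit. At least three independent runs.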

Cannabinoid receptor 2 [2] = biological target: T1, Cannabinoid receptor 2 (Homo sapiens, UniProt P34972); assay: Displacement of [3H]CP-55940 from human recombinant CB2 receptor expressed in HEK293 cells at 10 uM after 90 mins; format: cell-based
T1 sequence (P34972 whole entry): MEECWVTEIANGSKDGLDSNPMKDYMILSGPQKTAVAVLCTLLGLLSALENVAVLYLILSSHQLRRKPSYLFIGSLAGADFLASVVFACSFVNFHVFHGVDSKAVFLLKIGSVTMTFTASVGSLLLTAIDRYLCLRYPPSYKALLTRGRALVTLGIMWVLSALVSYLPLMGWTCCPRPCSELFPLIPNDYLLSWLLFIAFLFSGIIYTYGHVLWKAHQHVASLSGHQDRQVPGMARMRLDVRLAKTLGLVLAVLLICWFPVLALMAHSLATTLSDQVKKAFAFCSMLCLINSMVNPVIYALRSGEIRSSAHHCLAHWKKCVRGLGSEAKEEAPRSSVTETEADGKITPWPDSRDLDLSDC

Cannabinoid receptor 1 [3] = biological target: T2, Cannabinoid receptor 1 (Homo sapiens, UniProt P21554); assay: Displacement of [3H]CP-55940 from human recombinant CB1 receptor expressed in HEK293 cells after 90 mins; format: cell-based
T2 sequence (P21554 whole entry): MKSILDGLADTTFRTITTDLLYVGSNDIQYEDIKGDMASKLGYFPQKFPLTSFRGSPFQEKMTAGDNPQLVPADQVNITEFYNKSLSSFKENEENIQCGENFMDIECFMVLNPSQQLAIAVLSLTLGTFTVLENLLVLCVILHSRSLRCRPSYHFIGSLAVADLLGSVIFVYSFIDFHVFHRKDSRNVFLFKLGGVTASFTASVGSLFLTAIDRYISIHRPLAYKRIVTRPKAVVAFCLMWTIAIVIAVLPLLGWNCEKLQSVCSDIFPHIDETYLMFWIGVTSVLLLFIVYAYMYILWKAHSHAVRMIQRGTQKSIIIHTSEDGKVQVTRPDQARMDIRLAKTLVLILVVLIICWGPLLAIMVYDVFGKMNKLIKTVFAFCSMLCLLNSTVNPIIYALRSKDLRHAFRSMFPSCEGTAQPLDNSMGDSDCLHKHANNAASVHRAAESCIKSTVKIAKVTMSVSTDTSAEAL
How it was run: (§2)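 Membranes from HEK-293 cells stably expressing human recombinant CB1 (Bmax 2.5 pmol/mg) or CB2 (Bmax 4.7 pmol/mg). Incubated with [3H]-CP-55,940 (CB1 0.14 nM, Kd 0.18 nM; CB2 0.084 nM, Kd 0.31 nM) and increasing compound concentrations for 90 min at 30 °C. Non-specific binding defined with 10 […] 55212-2. IC50 by non-linear regression, converted to Ki by Cheng-Prusoff. Means of at least n = 3.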

Cannabinoid receptor 1 [4] = biological target: T2, Cannabinoid receptor 1; assay: Displacement of [3H]CP-55940 from human recombinant CB1 receptor expressed in HEK293 cells at 10 uM after 90 mins; format: cell-based
How it was run: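 Membranes from HEK-293 cells stably expressing human recombinant CB1 or CB2 were incubated with [³H]-CP-55,940 (0.14 nM for CB1; 0.084 nM for CB2) plus test compound for 90 min at 30 °C. Non-specific binding was defined with WIN 55212-2. Percent displacement of bound radioligand at the maximum tested concentration is reported. At least n = 3 experiments.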

Cannabinoid receptor 2 [5] = biological target: T1, Cannabinoid receptor 2; assay: Displacement of [3H]CP-55940 from human recombinant CB2 receptor expressed in HEK293 cells after 90 mins; format: cell-based; how it was run: as §2

Acetylcholinesterase, sequence (P22303 whole entry): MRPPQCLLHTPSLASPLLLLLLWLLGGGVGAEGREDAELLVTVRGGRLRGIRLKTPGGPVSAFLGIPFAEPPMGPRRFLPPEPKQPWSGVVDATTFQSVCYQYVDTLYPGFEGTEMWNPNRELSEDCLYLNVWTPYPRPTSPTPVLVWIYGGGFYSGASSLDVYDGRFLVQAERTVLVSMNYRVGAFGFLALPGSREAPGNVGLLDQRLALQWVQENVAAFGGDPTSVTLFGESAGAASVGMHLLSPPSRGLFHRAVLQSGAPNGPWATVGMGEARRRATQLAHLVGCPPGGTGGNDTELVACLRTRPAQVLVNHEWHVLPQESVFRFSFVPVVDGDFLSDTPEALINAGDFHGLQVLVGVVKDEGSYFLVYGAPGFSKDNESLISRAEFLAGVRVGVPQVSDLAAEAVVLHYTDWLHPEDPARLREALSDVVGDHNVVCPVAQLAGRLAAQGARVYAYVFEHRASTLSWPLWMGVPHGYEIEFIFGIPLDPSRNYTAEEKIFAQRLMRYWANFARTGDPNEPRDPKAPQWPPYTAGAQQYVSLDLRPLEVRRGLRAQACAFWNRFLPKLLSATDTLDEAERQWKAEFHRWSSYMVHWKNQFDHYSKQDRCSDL

**Q.** With `CN(CCCCCCCOc1ccc(-c2oc3ccccc3c2C(=O)c2c3ccccc3cc3ccccc23)cc1)Cc1ccccc1` as the molecule, how does the IC50 (Acetylcholinesterase) read?
**A.** 67.7 µM

**Q.** What about the IC50 (Cholinesterase) of the same molecule?
**A.** 81.2 µM

**Q.** What about the Activity [1] of the same molecule?
**A.** Toxic

**Q.** What about the Activity (Cannabinoid receptor 2 [2]) of the same molecule?
**A.** 9.87%

**Q.** And the EC50 (Cannabinoid receptor 1 [3])?
**A.** > 10 µM

**Q.** And the Ki (Cannabinoid receptor 1 [3])?
**A.** > 10 µM

**Q.** What about the Activity (Cannabinoid receptor 1 [4]) of the same molecule?
**A.** 30.3%

**Q.** What about the EC50 (Cannabinoid receptor 2 [5]) of the same molecule?
**A.** > 10 µM

**Q.** And the Ki (Cannabinoid receptor 2 [5])?
**A.** > 10 µM
